The source of these data is ChEMBL document CHEMBL1127313, “The discovery of sulfonamide endothelin antagonists and the development of the orally active ETA antagonist 5-(dimethylamino)-N-(3,4-dimethyl-5-isoxazolyl)-1-naphthalenesulf onamide” (J Med Chem, 1994).

In one assay the test system is A10. Kind of assay: Ability to inhibit [125I]ET1 binding to vascular smooth muscle (vsm)- A10 cells. To be noted: Rattus norvegicus. Type of assay: functional, cell-based. In a few lines:
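Intact rat vsm-A10 cells: confluent cells scraped, pelleted, resuspended in PBS with 0.1% glucose and 0.1% BSA. Bound and free ligand separated by filtration; bound radioactivity counted by scintillation; IC50 reported.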

The next assay relates to Rattus norvegicus. The experiment in a line: Antihypertensive activity administered orally at […] was determined in vivo in rats. Type of assay: functional. In a few lines: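 Uninephrectomized rats implanted with a DOCA pellet and given saline to drink develop hypertension. Single 100 µmol/kg oral dose in 5% NaHCO3 given at time 0, with a vehicle group. Mean arterial pressure followed over 24 h as % change from pre-dose control; mean ± SEM, n = 6 animals.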

The target in assay [1] is T1, Endothelin-1 receptor (Homo sapiens) (UniProt P25101).
T1 sequence (whole entry): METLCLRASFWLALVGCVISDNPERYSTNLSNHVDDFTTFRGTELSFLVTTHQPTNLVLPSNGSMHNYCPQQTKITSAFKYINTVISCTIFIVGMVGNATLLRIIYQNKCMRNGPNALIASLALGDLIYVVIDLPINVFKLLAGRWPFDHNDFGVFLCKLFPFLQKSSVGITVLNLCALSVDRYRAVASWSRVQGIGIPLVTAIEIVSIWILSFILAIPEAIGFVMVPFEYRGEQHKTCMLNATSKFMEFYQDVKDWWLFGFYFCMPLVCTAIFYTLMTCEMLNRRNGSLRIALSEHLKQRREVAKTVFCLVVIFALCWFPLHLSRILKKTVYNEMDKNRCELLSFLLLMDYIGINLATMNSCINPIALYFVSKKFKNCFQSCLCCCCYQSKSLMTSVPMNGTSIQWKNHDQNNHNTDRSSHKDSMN
To be noted: Oryctolagus cuniculus.

Structures are written as SMILES.

On to `Nc1ccc(S(=O)(=O)Nc2cc(-c3ccccc3)no2)cc1`, for which the IC50 with A10 is > 32 µM.
In the assay with Rattus norvegicus, `Cc1noc(NS(=O)(=O)c2cccc3c(N(C)C)cccc23)c1C` [BMS-182874] gave a Mean arterial blood pressure of 45.8 mmHg.
With `CCCCCc1cc(NS(=O)(=O)c2ccc(N)cc2)on1`, the IC50 with A10 is > 32 µM.
In assay [1], `Cc1noc(NS(=O)(=O)c2cccc3c(O)cccc23)c1C` displayed a K Bapp of 100 µM.

One may read the IC50 as the concentration needed to halve the response being measured. Higher therefore signals lower potency.
